Assay results reported in publication PMC4071626 (MedChemComm, 2013).

Tests used:
Δ49N CHKA2 = Δ49N CHKA2 (Homo sapiens, UniProt P35790); assay: Lineweaver-Burk reaction kinetics against Δ49N CHKA2; assay type: biochemical; conditions: 0.1, 1 or 10 μM inhibitor; choline or ATP varied, the other kept at KM
Method in brief: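 Δ49N CHKA2 reaction kinetics run without inhibitor or with test compound at 0.1, 1 or 10 μM. Choline varied with ATP fixed at KM, or ATP varied with choline fixed at KM; double-reciprocal (Lineweaver–Burk) plots used to assign inhibition type versus each substrate.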

[1] = test system: CHK reaction in HCT-116 cells; assay: Inhibition of [3H]PCho formation from [3H]Cho in whole HCT-116 cells; assay type: cell-based, human; conditions: HCT-116 cells incubated with [3H]Cho
Method in brief: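 HCT-116 cells incubated with [3H]Cho plus test compound over a range of concentrations; [3H]PCho formed from [3H]Cho measured to follow dose-dependent change in cellular choline phosphorylation.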

Sequence of Δ49N CHKA2 (P35790 50-457 limits assumed, stated change not applied): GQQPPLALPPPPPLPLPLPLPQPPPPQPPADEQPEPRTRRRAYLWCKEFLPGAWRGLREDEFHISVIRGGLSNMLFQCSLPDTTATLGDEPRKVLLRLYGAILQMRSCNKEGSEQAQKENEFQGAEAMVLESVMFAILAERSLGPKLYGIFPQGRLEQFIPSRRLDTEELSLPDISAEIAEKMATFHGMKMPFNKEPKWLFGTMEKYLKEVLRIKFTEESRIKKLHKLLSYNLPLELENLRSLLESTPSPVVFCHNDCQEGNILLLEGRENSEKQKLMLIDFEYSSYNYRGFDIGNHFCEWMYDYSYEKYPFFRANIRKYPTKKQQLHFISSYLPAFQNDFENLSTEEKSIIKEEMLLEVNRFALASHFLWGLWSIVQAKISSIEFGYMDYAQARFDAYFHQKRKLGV

| SMILES | Type of inhibition (Lineweaver-Burk plots) (Δ49N CHKA2) | Concentration above which [3H]PCho formation is inhibited >75% [1] |
| --- | --- | --- |
| CN(C)c1cc[n+](CCCCCCCCCCCC[n+]2ccc(N(C)C)cc2)cc1.[Br-].[Br-] [Compound 8] | competitive with choline, but not with ATP | above 6.5 ± 4 μM |
| CN(C)c1cc[n+](CCCCCCCCCCCCn2cnc3c(N)ncnc32)cc1.[Br-] [Compound 12] | mixed type of inhibition |  |
| CN(C)c1cc[n+](CCCCCCCCCCCCCC[n+]2ccc(N(C)C)cc2)cc1.[Br-].[Br-] [Compound 13] |  | > 2.4 ± 1 µM |
